From ChEMBL document CHEMBL1148730, “Design of noncompetitive interleukin-8 inhibitors acting on CXCR1 and CXCR2” (J Med Chem, 2007)
Activity calls are given as the source filed them. The calls are words filed in the database; no cut-off is given here.

Experiments:
[1] = Inhibition of CXCL1-induced cell migration in human PMN cells at 0.01 uM by chemotaxis assay; type: functional
How it was run: (§1)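 Human PMNs from normal-donor buffy coats (dextran sedimentation, hypotonic lysis; 95% purity, >95% viability). Cells at 1.5-3 × 10⁶/mL preincubated 15 min at 37 °C with vehicle or compound, then seeded in triplicate in the upper well of a 48-well micro-chemotaxis chamber. Lower well held CXCL8 1 nM or CXCL1 10 nM. Chamber ran 45 min at 37 °C in 5% CO₂; filters were fixed and stained, and five 100× fields per well were counted.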

[2] = Inhibition of CXCL8-induced cell migration in human PMN cells at 0.01 uM by chemotaxis assay; type: functional; how it was run: as §1
L1.2 [3] = assay: Inhibition of CXCL8-induced cell migration in L1.2 cells expressing wild type CXCR1 at 0.1 uM by chemotaxis assay; type: functional; conditions: Mus musculus
How it was run: (§2)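 Mouse L1.2 lymphoma cells were transiently electroporated with wild-type or Ile43Val human CXCR1, with expression checked by flow cytometry at 48 h. Cells were kept overnight in 5 mM sodium butyrate, resuspended at 10⁷/mL, and pretreated 30 min at 37 °C with compound (1-1000 nM). Migration to 10 nM CXCL8, with compound in both chambers, ran 4 h at 37 °C through 5 µm Transwells. Cells were counted in a Bürker chamber and expressed as % of migration without compound, from ≥3 independent experiments.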

L1.2 [4] = assay: Inhibition of CXCL8-induced cell migration in L1.2 cells expressing CXCR1 by chemotaxis assay; type: functional, cell-based; conditions: Mus musculus; how it was run: as §2
L1.2 [5] = assay: Inhibition of CXCL8-induced cell migration in L1.2 cells expressing Ile43Val CXCR1 mutant by chemotaxis assay; type: functional, cell-based; conditions: Mus musculus; how it was run: as §2
L1.2 [6] = assay: Inhibition of CXCL8-induced cell migration in L1.2 cells expressing wild type CXCR1 at up to 1000 nM by chemotaxis assay; type: functional, cell-based; conditions: Mus musculus; how it was run: as §2
[7] = Inhibition of CXCL8-induced cell migration in human PMN cells at 1 nM chemotaxis assay; type: functional; how it was run: as §1
[8] = Inhibition of CXCL8-induced cell migration in human PMN cells 0.1 uM chemotaxis assay; type: functional; how it was run: as §1
[9] = Inhibition of CXCL1-induced cell migration human PMN cells at 0.1 uM chemotaxis assay; type: functional; how it was run: as §1
Macrophage = assay: Inhibition of the LPS-induced PGE2 production in human macrophages at 10 uM; type: functional

Compound | inhibition at 0.01 µM [1] [%] | inhibition at 0.01 µM [2] [%] | other results
C[C@@H](C(=O)Nc1ccccn1)c1ccc(OS(=O)(=O)C(F)(F)F)cc1 | 50 | 48 | 
CC(C(=O)O)c1ccc(NS(C)(=O)=O)cc1 (centres undefined) |  | -8 | 
C[C@@H](C(=O)NS(=O)(=O)c1cccnc1)c1ccc(OS(=O)(=O)C(F)(F)F)cc1 |  | 11 | 
CC(C(=O)O)c1cccc(C(=O)c2cccs2)c1 (centres undefined) | 50 | 51 | 
CC(C(=O)O)c1ccc(N2CCCC2=O)cc1 (centres undefined) |  | 10 | 
CONC(=O)[C@H](C)c1ccc(OS(=O)(=O)C(F)(F)F)cc1 | 40 | 60 | 
C[C@@H](C(=O)NC1CCCC1)c1ccc(OS(=O)(=O)C(F)(F)F)cc1 |  | 0 | 
CCC(=O)Oc1ccc(C(C)C(=O)O)cc1 (centres undefined) |  | -6 | 
CC(C(=O)O)c1ccc(NS(=O)(=O)C(F)(F)F)cc1 (centres undefined) |  | 10 | 
CC(C(=O)O)c1cccc(C(C)(O)c2ccccc2)c1 (centres undefined) |  | 0 | 
CC(C(=O)O)c1ccc(-c2cccs2)cc1 (centres undefined) |  | 11 | 
C[C@@H](C(=O)Nc1nccs1)c1ccc(OS(=O)(=O)C(F)(F)F)cc1 | 56 | 57 | 
CC(C(=O)O)c1cccc(S(=O)(=O)c2ccccc2)c1 (centres undefined) |  | 9 | 
C[C@@H](C(=O)Nc1ncco1)c1ccc(OS(=O)(=O)C(F)(F)F)cc1 | 48 | 50 | 
CC(C)Cc1ccc([C@@H](C)C(=O)NS(C)(=O)=O)cc1 [REPARIXIN] |  |  | inhibition at 0.1 µM (L1.2 [3]): 80%; IC50 (L1.2 [4]): 5.6 nM; IC50 (L1.2 [5]): 80 nM; Activity (L1.2 [6]): Active
C/C=C/c1cccc(C(C)C(=O)O)c1 (centres undefined) |  | -1 | 
C[C@@H](C(=O)Nc1ccccc1)c1ccc(OS(=O)(=O)C(F)(F)F)cc1 |  | 10 | 
Cc1ccc(S(=O)(=O)Oc2ccc(C(C)C(=O)O)cc2)cc1 (centres undefined) | 65 | 49 | 
CC(C(=O)O)c1ccc(OS(C)(=O)=O)cc1 (centres undefined) |  | 5 | 
CC(C(=O)O)c1cccc(C(C)c2ccccc2)c1 (centres undefined) | 45 | 55 | 
C[C@@H](C(=O)NO)c1ccc(OS(=O)(=O)C(F)(F)F)cc1 | 50 | 48 | 
CC(=O)c1cccc([C@@H](C)C(=O)O)c1 |  | 5 | 
CCC(O)c1cccc(C(C)C(=O)O)c1 (centres undefined) | 40 | 57 | 
CC(C(=O)O)c1cccc(C(=O)c2ncco2)c1 (centres undefined) |  | 26 | 
CC(C)C(=O)c1cccc(C(C)C(=O)O)c1 (centres undefined) |  | 20 | 
CC(C(=O)O)c1ccc(C(C)(C)C)cc1 (centres undefined) |  | 6 | 
C[C@@H](C(=O)N(C)O)c1ccc(OS(=O)(=O)C(F)(F)F)cc1 | 47 | 48 | 

Compound | inhibition at 0.01 µM [1] [%] | inhibition at 0.01 µM [2] [%] | other results
CC(Cc1cccc(C(C)C(=O)O)c1)c1ccccc1 (centres undefined) |  | 0 | 
C[C@@H](C(=O)O)c1cccc(C(=O)c2ccccc2)c1 [R-KETOPROFEN] | 61 | 64 | 
C[C@@H](C(=O)Nc1cccnc1)c1ccc(OS(=O)(=O)C(F)(F)F)cc1 |  | 5 | 
CC(C(=O)O)c1ccc(OS(=O)(=O)C(F)(F)F)cc1 (centres undefined) | 57 | 57 | 
Cc1ccc(S(=O)(=O)Nc2ccc(C(C)C(=O)O)cc2)cc1 (centres undefined) | 0 | 69 | 
CNC(=O)[C@H](C)c1ccc(OS(=O)(=O)C(F)(F)F)cc1 |  | 22 | 
CCc1ccccc1S(=O)(=O)Nc1ccc(C(C)C(=O)O)cc1 (centres undefined) | 80 | 47 | 
CC(C)Cc1cccc(C(C)C(=O)O)c1 (centres undefined) |  | -10 | 
CC(C)c1cccc(C(C)C(=O)O)c1 (centres undefined) | 55 | 62 | 
CC(C(=O)O)c1cccc(C(=O)c2ccco2)c1 (centres undefined) |  | -3 | 
C[C@@H](C(=O)NCC1CC1)c1ccc(OS(=O)(=O)C(F)(F)F)cc1 |  | 12 | 
C[C@@H](C(=O)NC1CC1)c1ccc(OS(=O)(=O)C(F)(F)F)cc1 |  | -11 | 
C[C@@H](C(=O)NS(=O)(=O)c1ccccc1)c1ccc(OS(=O)(=O)C(F)(F)F)cc1 | 8 | 43 | 
CC(C(=O)O)c1ccc(CC2CCCCC2)cc1 (centres undefined) | 39 | 2 | 
C=C(c1ccccc1)c1cccc(C(C)C(=O)O)c1 (centres undefined) | 2 | 47 | 
CC(C(=O)O)c1cccc(C(O)c2ccccc2)c1 (centres undefined) [2-{3-[HYDROXY(PHENYL)METHYL]PHENYL}PROPANOIC ACID] | 40 | 31 | 
CC(C(=O)O)c1ccc(CC2CCCC2)cc1 (centres undefined) | 40 | 10 | 
CC(C(=O)O)c1ccc(C2CCCCC2)cc1 (centres undefined) [HEXAPROFEN] |  | 10 | 
CC(C(=O)O)c1ccc(NS(=O)(=O)c2ccccc2Cl)cc1 (centres undefined) | 66 | -2 | 
CC(C(=O)O)c1ccc(CC2CC2)cc1 (centres undefined) | 30 | 24 | 
CCCCc1cccc(C(C)C(=O)O)c1 (centres undefined) |  | 3 | 
CC(C)=Cc1ccc(C(C)C(=O)O)cc1 (centres undefined) |  | 14 | 
C[C@@H](C(=O)NS(=O)(=O)C(F)(F)F)c1ccc(OS(=O)(=O)C(F)(F)F)cc1 |  | -4 | 
CC(C(=O)O)c1cccc(Cc2ccccc2)c1 (centres undefined) |  | 10 | 
CC(C(=O)O)c1ccc(OS(=O)(=O)C(C)C)cc1 (centres undefined) | 46 | 49 | 
CC(C(=O)O)c1ccc(NC(=O)c2ccccc2)cc1 (centres undefined) |  | 8 | 
CC(C(=O)O)c1cccc(C(=O)C2CCCCC2)c1 (centres undefined) | 4 | 5 | 

Compound | inhibition at 0.01 µM [1] [%] | inhibition at 0.01 µM [2] [%] | other results
CC(O)c1cccc(C(C)C(=O)O)c1 (centres undefined) | 40 | 43 | 
CC(C)c1ccc(C(C)C(=O)O)cc1 (centres undefined) |  | 15 | 
C[C@@H](C(=O)Nc1nc(C(F)(F)F)cs1)c1ccc(OS(=O)(=O)C(F)(F)F)cc1 | 60 | 64 | 
CC(C(=O)O)c1ccc(OS(=O)(=O)c2ccccc2)cc1 (centres undefined) | 54 | 55 | 
CCC(=O)c1cccc(C(C)C(=O)O)c1 (centres undefined) |  | 1 | 
CC(C(=O)O)c1ccc(NS(=O)(=O)C(C)C)cc1 (centres undefined) |  | 44 | 
C[C@@H](C(=O)NS(C)(=O)=O)c1ccc(OS(=O)(=O)C(F)(F)F)cc1 [LADARIXIN] | 61 | 60 | 
CC(C)NC(=O)[C@H](C)c1ccc(OS(=O)(=O)C(F)(F)F)cc1 | 72 |  | Inhibition [7]: 50%
CC(C(=O)O)c1cccc(C(=O)c2nccs2)c1 (centres undefined) | 48 | 63 | 
CC(C(=O)O)c1ccc(-c2ccccc2)cc1 (centres undefined) |  | 0 | 
CC(C(=O)O)c1ccc(OC(=O)c2ccccc2)cc1 (centres undefined) |  | 32 | 
CCC(C)c1cccc(C(C)C(=O)O)c1 (centres undefined) |  |  | Inhibition [8]: 50%
CCC(CC)c1cccc(C(C)C(=O)O)c1 (centres undefined) | 67 | 58 | 
CC(C(=O)O)c1cccc(Oc2ccccc2)c1 (centres undefined) [FENOPROFEN] |  | -17 | 
C[C@@H](C(N)=O)c1ccc(OS(=O)(=O)C(F)(F)F)cc1 | 58 | 60 | 
CC(C(=O)O)c1ccc(CC2CCC2)cc1 (centres undefined) | 59 | 55 | 
CC(C(=O)O)c1ccc(Cc2ccccc2)cc1 (centres undefined) | 35 | 1 | 
CC(C)ONC(=O)[C@H](C)c1ccc(OS(=O)(=O)C(F)(F)F)cc1 | 40 | 50 | 
CC(C(=O)O)c1ccc(N2Cc3ccccc3C2=O)cc1 (centres undefined) [INDOPROFEN] |  | 50 | Inhibition [9]: 40%
C[C@@H](C(=O)Nc1ccncc1)c1ccc(OS(=O)(=O)C(F)(F)F)cc1 |  | 11 | 
CC(C)S(=O)(=O)NC(=O)[C@H](C)c1ccc(OS(=O)(=O)C(F)(F)F)cc1 | 15 | 60 | 
C/C=C/c1ccc(C(C)C(=O)O)cc1 (centres undefined) |  | 11 | 
C[C@@H](C(=O)O)c1ccc(OS(=O)(=O)C(F)(F)F)cc1 | 65 | 68 | inhibition at 10 µM (Macrophage): 17%
CC(C(=O)O)c1cccc(C(=O)C2CCCC2)c1 (centres undefined) | 2 | -5 | 
CC(C(=O)O)c1ccc(NS(=O)(=O)c2ccccc2)cc1 (centres undefined) | 14 | 45 | 
C[C@@H](C(=O)NS(=O)(=O)c1ccccc1Cl)c1ccc(OS(=O)(=O)C(F)(F)F)cc1 |  | 18 | 
